Reference: PMC2736802 (Drug metabolism and disposition: the biological fate of …, 2008)
“Also recorded” adds a separate entry of the source. Where two headings read alike, the source gives them in different places.

Legend:
human liver microsomes = test: Inactivation of human liver microsomes; type: biochemical; conditions: BFC assay; data not shown
P450 3A5 [1] = molecular target: T1, P450 3A5 (Homo sapiens, UniProt P20815); test: Formation of 7-hydroxycoumarin by P450 3A5; type: in vitro ADME; conditions: 30 min reaction
Method in brief: (§1)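 P450 3A4 or 3A5 (expressed in E. coli, purified) was reconstituted with test compound. Reactions were started with 1 mM NADPH, run 30 min and stopped with 15% trichloroacetic acid. 7-Hydroxycoumarin was measured by C18 HPLC (isocratic 30% methanol, 0.2% acetic acid) with fluorescence detection (ex 350/em 453 nm). Quantified from peak areas against a 7-hydroxycoumarin standard curve.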

[2] = system: dextromethorphan induced micrsomes; test: Inactivation of dextromethorphan induced microsomes; type: biochemical; conditions: data not shown
Method in brief: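 Human liver microsomes and dextromethorphan-induced microsomes (0.3 nmol) were incubated with test compound in the presence of catalase and GSH. Reactions were started with NADPH and sampled at 0, 5 and 12 min. Residual activity was measured by the BFC O-debenzylation fluorescence assay.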

P450 3A4 [3] = test: Heme analysis of inactivated P450 3A4; type: biochemical, human; conditions: for % P450 Remaining by reduced-CO spectrum: 50 μM CPE or 12 μM TFCPE; for Residual Heme by HPLC: area under heme peak at 405 nm, control set to 100 %; for loss in heme: measured by HPLC, compared with the -NADPH control
Method in brief: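 P450 3A4 was reconstituted and inactivated as in the activity assay (50 μM or 12 μM test compound, 20 min, ±NADPH). For reduced-CO spectra, 100 pmol went into 50 mM phosphate pH 7.4 with 40% glycerol and 0.6% Tergitol, was CO-bubbled and dithionite-reduced, and scanned at 400–500 nm. For heme, 100 pmol was run on C4 HPLC (30–90% acetonitrile, 0.1% TFA, 30 min) and the 405 nm peak area was set against control = 100%. Mean and S.D. of four experiments.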

P450 3A4 [4] = test: Trapping of reactive intermediates formed by P450 3A4 with GSH; type: in vitro ADME, human; conditions: incubation with P450 3A4 in the presence of GSH and NADPH
Method in brief: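 Reconstituted P450 3A4 (0.5 nmol, with reductase and lipid) was inactivated by the test compound plus NADPH in the presence of 10 mM GSH. Reactions were stopped with 10% trifluoroacetic acid (60 μl/ml sample). Separation used a C18 column in a 5% acetonitrile/0.1% acetic acid gradient. Detection was ESI MS: full scan m/z 150–1000 plus two dependent MS/MS scans at 35% collision energy, with fluorescence detection also used.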

P450 3A4 [5] = test: LC-APCI-MS metabolite analysis with P450 3A4; type: in vitro ADME, human; conditions: incubation with P450 3A4 and NADPH
Method in brief: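 P450 3A4 reconstituted with reductase and lipid, then incubated with the test compound and NADPH at 37°C for 60 min. Control and inactivated samples (900 pmol each) were extracted with ethyl acetate and dried under nitrogen. Analysis was by LC-APCI-MS with UV at 319 nm, full scans m/z 100–2000, and data-dependent MS/MS on the four most intense ions.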

P450 3A4 [6] = type: biochemical, human; conditions: for % Activity Remaining: 50 μM CPE or 12 μM TFCPE; for loss in O-debenzylation activity: after a 20-min incubation compared with 0 min
Method in brief: (§2)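 Purified P450 was reconstituted with reductase and held 20 min at room temperature, then diluted in 50 mM Hepes pH 7.5 with 2 mM GSH and 250 units catalase. Test compound was added (25–500 μM or 5–100 μM, in acetonitrile), then NADPH. Timed 9 pmol aliquots went into 50 μM BFC/1 mM NADPH in 200 mM phosphate pH 7.4 for 15 min at 37 °C. Fluorescence read at ex 409/em 530 nm; KI, kinact and t1/2 from double-reciprocal plots.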

P450 3A4 [7] = test: Formation of 7-hydroxycoumarin by P450 3A4; type: in vitro ADME, human; conditions: 30 min reaction
Method in brief: as §1

P450 3A5 [8] = molecular target: T1, P450 3A5; type: biochemical; conditions: in the presence of NADPH
Method in brief: as §2

P450 3A4 [9] = type: biochemical, human; conditions: substrate testosterone; reconstituted system
P450 3A5 [10] = molecular target: T1, P450 3A5; test: LC-APCI-MS metabolite analysis with P450 3A5; type: in vitro ADME; conditions: incubation with P450 3A5
Method in brief: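 Reconstituted P450 3A5 was incubated with test compound and NADPH. Samples (900 pmol) were extracted with ethyl acetate, dried and taken up in 50% acetonitrile. Separation used C18 reverse phase with a water/acetonitrile gradient in 0.1% acetic acid, monitored by UV at 319 nm. Detection was positive-mode APCI on a linear ion trap, with full scans at m/z 100–2000 and data-dependent MS/MS.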

[11] = substrate BFC, reconstituted system

T1 sequence (P20815 whole entry): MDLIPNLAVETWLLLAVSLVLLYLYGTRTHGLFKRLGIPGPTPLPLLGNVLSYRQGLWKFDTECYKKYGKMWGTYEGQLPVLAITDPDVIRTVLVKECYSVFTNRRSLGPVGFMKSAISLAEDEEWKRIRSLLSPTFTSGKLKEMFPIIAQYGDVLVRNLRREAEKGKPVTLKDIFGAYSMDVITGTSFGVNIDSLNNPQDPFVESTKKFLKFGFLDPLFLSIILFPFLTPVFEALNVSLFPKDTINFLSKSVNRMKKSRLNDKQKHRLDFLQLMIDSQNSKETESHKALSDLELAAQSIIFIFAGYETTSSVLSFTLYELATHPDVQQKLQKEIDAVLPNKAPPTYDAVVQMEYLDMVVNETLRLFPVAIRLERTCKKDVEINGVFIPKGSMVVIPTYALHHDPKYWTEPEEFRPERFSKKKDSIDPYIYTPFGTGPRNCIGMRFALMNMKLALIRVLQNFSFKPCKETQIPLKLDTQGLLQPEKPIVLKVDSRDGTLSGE

| Structure (SMILES) | inactivation of human liver microsomes (human liver microsomes) | Formation of 7-OH coumarin (P450 3A5 [1]) | inactivation of dextromethorphan induced microsomes [2] | % P450 Remaining by reduced-CO spectrum (P450 3A4 [3]; 0 min, +NADPH) | % P450 Remaining by reduced-CO spectrum (P450 3A4 [3]; 0 min, -NADPH) | % P450 Remaining by reduced-CO spectrum (P450 3A4 [3]; 20 min, +NADPH) | % P450 Remaining by reduced-CO spectrum (P450 3A4 [3]; 20 min, -NADPH) | Residual Heme by HPLC (P450 3A4 [3]; +NADPH) | Residual Heme by HPLC (P450 3A4 [3]; -NADPH) | loss in heme (P450 3A4 [3]) | formation of glutathione adducts (P450 3A4 [4]) | metabolite peak by LC-APCI-MS/UV 319 nm (P450 3A4 [5]) | % Activity Remaining (P450 3A4 [6]; 0 min, +NADPH) | % Activity Remaining (P450 3A4 [6]; 0 min, -NADPH) | % Activity Remaining (P450 3A4 [6]; 20 min, +NADPH) | % Activity Remaining (P450 3A4 [6]; 20 min, -NADPH) | loss in O-debenzylation activity (P450 3A4 [6]) | Kinact (maximal rate of inactivation) (P450 3A4 [6]; [11]) | Formation of 7-OH coumarin (P450 3A4 [7]) | inactivation of the BFC O-debenzylation activity of P450 3A5 (P450 3A5 [8]) | further results |
| --- | --- | --- | --- | --- | --- | --- | --- | --- | --- | --- | --- | --- | --- | --- | --- | --- | --- | --- | --- | --- | --- |
| C#CCOc1ccc2ccc(=O)oc2c1 [CPE, 7-coumarin propargyl ether] | did not show inactivation; also recorded: neither CPE nor TFCPE led to any inactivation | 85.5 ± 7 pmol/pmol P450/min | did not show inactivation | 69 ± 5% | 69 ± 7% | 67 ± 4% | 67 ± 2% | 70 ± 11% | 100 ± 9% | approximately 30% | formation of CPE- and TFCPE-glutathione adducts | No similar peak or any other metabolite peak was observed | 85 ± 4% | 86 ± 5% | 50 ± 9% | 79 ± 3% | ~35% | 0.05 min⁻¹ | 48.1 ± 5 pmol/pmol P450/min | no inactivation; also recorded: neither CPE nor TFCPE showed any effect; also recorded: do not affect the activity | Kinact (maximal rate of inactivation) (P450 3A4 [9]): 0.014 min⁻¹ |
| C#CCOc1ccc2c(C(F)(F)F)cc(=O)oc2c1 [TFCPE, 7-(4-trifluoromethyl)coumarin propargyl ether] | did not show inactivation; also recorded: neither CPE nor TFCPE led to any inactivation | 78.8 ± 11 pmol/pmol P450/min | did not show inactivation | 75 ± 6% | 75 ± 4% | 43 ± 4% | 62 ± 2% | 61 ± 2% | 100 ± 4% | 40% | formation of CPE- and TFCPE-glutathione adducts | single metabolite peak eluting at 20.34 min | 82 ± 5% | 88 ± 3% | 25 ± 3% | 79 ± 7% | approximately 55% | 0.04 min⁻¹ | 97.2 ± 1 pmol/pmol P450/min | no inactivation; also recorded: neither CPE nor TFCPE showed any effect; also recorded: do not affect the activity | t1/2 (P450 3A4 [6]; [11]): 16.5 min; loss in activity (P450 3A4 [6]; with the -NADPH +TFCPE control): approximately 55%; metabolite by LC-APCI-MS (P450 3A5 [10]): did not result in any metabolite; Kinact (maximal rate of inactivation) (P450 3A4 [9]): 0.04 min⁻¹; t1/2 (P450 3A4 [9]): 17 min |
